In ChEMBL document CHEMBL1147484, “SAR of benzoylpyridines and benzophenones as p38alpha MAP kinase inhibitors with oral activity” (Bioorg Med Chem Lett, 2004):

What was measured:
[1] = target: Mitogen-activated protein kinase 14 (Mus musculus, UniProt P47811); assay: Inhibition of murine His-Mitogen-activated protein kinase p38 alpha phosphorylation.
[2] = test system: Mus musculus; assay: Inhibition of […] induced TNF-alpha release in mice upon oral administration; type: functional
[3] = target: Fibroblast growth factor receptor (Homo sapiens) (UniProt P22607+P11362+P22455+P21802); assay: Inhibitory activity against human FGFR at 10 uM; type: protein assay
[4] = test system: Rattus norvegicus; assay: Percent swelling of joints in rats immunized with Mycobacterium tuberculosis was determined on day 20 after 25 mg/kg peroral administration; type: functional; details: route oral
Outline: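 Female Wistar rats immunized with Mycobacterium tuberculosis at day 0 (adjuvant-induced arthritis); oral dosing 25 mg/kg twice daily from day 14 to 20; joint swelling measured on day 20, expressed as % inhibition of swelling.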

[5] = target: T1, Epidermal growth factor receptor (Homo sapiens, UniProt P00533); details: 10 uM
T1 sequence (P00533 whole entry): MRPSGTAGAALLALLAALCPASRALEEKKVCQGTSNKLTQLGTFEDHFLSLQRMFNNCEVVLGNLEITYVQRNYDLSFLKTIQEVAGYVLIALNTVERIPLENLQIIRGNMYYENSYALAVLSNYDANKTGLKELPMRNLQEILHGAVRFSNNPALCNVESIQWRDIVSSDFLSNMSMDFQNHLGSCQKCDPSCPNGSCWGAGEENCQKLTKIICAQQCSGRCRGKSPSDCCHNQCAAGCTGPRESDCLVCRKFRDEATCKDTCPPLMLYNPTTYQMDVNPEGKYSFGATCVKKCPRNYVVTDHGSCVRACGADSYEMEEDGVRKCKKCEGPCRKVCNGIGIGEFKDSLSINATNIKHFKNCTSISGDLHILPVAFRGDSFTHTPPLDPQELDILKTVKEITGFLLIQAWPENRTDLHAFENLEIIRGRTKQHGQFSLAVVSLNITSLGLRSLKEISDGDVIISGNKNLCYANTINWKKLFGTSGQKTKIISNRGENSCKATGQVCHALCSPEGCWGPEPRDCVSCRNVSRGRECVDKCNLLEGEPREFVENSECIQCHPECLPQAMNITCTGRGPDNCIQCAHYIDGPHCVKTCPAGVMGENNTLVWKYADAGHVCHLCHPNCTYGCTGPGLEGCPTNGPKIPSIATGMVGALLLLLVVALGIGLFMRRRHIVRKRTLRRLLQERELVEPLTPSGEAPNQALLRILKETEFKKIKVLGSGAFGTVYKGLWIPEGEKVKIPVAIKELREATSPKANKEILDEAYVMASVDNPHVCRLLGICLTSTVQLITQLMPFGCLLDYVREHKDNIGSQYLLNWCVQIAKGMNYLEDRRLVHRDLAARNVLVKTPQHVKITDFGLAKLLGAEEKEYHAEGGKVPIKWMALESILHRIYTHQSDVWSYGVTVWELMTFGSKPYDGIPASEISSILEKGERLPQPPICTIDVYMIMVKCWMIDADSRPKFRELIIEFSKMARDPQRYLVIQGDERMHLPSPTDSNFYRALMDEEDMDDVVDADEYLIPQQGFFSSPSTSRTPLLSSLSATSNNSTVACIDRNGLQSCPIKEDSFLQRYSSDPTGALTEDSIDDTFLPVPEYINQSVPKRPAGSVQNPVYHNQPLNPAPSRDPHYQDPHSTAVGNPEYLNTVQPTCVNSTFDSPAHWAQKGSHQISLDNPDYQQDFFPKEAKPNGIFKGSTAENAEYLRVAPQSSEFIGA

[6] = target: Mast/stem cell growth factor receptor Kit (Homo sapiens) (UniProt P10721); assay: Inhibition of human c-Kit kinase; details: concentration not given here
[7] = target: Cyclin-dependent kinase 1 (Homo sapiens) (UniProt P06493); assay: Inhibition of human cyclin-dependent kinase 1 at 10 uM
[8] = target: Insulin-like growth factor 1 receptor (Homo sapiens) (UniProt P08069); assay: Inhibition of human insulin-like growth factor I receptor at 10 uM
Insulin-like growth factor 1 receptor (Homo sapiens), sequence (P08069 31-736 limits assumed): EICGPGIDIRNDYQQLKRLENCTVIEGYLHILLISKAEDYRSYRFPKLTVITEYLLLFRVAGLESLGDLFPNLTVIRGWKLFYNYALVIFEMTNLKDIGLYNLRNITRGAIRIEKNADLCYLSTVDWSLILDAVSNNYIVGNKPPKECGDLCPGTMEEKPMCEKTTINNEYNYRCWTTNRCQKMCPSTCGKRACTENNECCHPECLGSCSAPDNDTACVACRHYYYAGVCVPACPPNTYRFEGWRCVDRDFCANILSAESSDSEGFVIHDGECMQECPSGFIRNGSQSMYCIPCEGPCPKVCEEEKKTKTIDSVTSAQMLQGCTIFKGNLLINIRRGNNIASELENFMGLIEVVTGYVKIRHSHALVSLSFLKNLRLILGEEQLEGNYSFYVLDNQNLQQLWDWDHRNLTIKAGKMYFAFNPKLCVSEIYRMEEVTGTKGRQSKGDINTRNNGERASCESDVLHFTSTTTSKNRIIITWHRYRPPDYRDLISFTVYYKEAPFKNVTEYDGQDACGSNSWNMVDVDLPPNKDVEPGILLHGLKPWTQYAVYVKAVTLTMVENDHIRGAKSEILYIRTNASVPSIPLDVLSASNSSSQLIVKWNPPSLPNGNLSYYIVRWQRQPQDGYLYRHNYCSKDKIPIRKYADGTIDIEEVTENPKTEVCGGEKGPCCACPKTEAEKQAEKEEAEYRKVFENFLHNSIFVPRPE
Insulin-like growth factor 1 receptor (Homo sapiens), sequence (P08069 741-1367 limits assumed): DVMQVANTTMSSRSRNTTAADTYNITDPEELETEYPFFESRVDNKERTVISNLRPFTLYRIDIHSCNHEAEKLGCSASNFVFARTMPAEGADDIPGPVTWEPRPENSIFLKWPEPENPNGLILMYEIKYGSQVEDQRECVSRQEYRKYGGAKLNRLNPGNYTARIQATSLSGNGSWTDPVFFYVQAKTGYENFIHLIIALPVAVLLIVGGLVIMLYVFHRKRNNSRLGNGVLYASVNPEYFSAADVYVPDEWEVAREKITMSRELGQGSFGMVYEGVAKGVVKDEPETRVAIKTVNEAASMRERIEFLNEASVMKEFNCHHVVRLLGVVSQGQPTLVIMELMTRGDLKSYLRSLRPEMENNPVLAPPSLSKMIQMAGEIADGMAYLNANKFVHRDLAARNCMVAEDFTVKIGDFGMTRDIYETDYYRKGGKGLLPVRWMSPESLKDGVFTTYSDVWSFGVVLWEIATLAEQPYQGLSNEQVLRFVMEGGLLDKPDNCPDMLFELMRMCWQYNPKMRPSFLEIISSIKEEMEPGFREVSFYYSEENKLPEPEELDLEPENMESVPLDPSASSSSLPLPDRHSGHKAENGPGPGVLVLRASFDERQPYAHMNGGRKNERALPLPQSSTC

[9] = target: Proto-oncogene tyrosine-protein kinase Src (Homo sapiens) (UniProt P12931); assay: Inhibition of human c-Src at 10 uM
[10] = Oral bioavailability; type: ADME, organism-based; details: rat, in vivo
Outline: (§1)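 Pharmacokinetics were determined in rat. Cmax was measured after a 1 mg/kg oral dose. Oral bioavailability, terminal half-life and steady-state volume of distribution (Vss, L/kg) were reported.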

[11] = target: T1, Epidermal growth factor receptor; assay: (§2) Inhibition of human Epidermal growth factor receptor
[12] = target: Mitogen-activated protein kinase 9 (Homo sapiens, UniProt P45984); assay: Inhibit of human c-Jun N-terminal kinase 2
Mitogen-activated protein kinase 9, sequence (P45984 whole entry): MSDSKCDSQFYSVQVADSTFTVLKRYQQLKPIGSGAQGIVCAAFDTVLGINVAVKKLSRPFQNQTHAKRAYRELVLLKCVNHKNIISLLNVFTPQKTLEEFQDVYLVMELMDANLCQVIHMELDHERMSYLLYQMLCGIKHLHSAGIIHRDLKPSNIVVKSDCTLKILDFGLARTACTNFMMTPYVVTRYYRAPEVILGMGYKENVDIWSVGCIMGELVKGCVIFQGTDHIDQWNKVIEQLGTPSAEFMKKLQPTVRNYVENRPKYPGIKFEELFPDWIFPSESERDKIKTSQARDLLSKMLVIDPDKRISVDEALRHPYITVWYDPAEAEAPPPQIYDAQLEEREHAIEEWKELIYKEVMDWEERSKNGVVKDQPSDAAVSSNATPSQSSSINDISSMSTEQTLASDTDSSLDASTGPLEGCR

[13] = target: Prostaglandin G/H synthase 1 (Homo sapiens, UniProt P23219); assay: Inhibition of human prostaglandin G/H synthase 1
Prostaglandin G/H synthase 1, sequence (P23219 whole entry): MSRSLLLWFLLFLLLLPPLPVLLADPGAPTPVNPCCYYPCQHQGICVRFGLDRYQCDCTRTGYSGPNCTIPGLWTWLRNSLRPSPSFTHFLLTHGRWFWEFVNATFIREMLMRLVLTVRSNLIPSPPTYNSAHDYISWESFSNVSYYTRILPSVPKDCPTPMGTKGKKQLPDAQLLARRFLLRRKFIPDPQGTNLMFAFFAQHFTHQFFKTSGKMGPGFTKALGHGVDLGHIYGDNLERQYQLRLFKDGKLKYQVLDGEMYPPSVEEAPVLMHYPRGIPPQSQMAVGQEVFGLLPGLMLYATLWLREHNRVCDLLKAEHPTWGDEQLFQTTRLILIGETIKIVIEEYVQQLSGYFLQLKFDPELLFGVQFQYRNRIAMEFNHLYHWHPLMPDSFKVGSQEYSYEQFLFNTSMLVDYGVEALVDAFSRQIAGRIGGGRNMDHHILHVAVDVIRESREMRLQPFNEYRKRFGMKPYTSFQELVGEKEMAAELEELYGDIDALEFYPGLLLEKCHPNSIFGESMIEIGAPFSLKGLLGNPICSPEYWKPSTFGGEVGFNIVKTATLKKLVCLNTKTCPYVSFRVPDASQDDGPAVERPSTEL

[14] = Volume of distribution in steady state was determined in rat; type: ADME, organism-based; details: in vivo, read-out: Vss; outline: as §1
[15] = Peak plasma concentration at 1 mg/kg peroral administration; type: ADME, organism-based; parameters: dose 1 mg/kg, route oral; details: rat, po; outline: as §1
[16] = target: Cytochrome P450 2D6 (Homo sapiens, UniProt P10635); assay: Inhibition of human cytochrome P450 2D6; type: ADME
[17] = target: Cytochrome P450 2C9 (Homo sapiens, UniProt P11712); assay: Inhibition of human cytochrome P450 2C9; type: ADME
Cytochrome P450 2C9, sequence (P11712 whole entry): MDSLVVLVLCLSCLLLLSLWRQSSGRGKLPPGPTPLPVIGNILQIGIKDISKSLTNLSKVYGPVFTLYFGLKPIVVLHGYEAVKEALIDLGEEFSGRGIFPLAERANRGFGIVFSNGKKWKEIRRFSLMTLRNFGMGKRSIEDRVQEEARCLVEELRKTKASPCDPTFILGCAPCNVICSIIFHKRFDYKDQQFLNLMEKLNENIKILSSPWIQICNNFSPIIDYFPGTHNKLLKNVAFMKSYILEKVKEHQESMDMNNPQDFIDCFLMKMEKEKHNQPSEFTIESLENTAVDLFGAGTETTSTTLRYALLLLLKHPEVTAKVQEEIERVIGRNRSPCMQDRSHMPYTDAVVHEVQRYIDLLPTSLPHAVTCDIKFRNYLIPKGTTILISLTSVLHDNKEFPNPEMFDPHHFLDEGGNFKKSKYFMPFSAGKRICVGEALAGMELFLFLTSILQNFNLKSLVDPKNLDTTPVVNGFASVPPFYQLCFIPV

[18] = target: Cytochrome P450 3A4 (Homo sapiens, UniProt P08684); assay: Inhibition of human cytochrome P450 3A4; type: ADME
Cytochrome P450 3A4, sequence (P08684 whole entry): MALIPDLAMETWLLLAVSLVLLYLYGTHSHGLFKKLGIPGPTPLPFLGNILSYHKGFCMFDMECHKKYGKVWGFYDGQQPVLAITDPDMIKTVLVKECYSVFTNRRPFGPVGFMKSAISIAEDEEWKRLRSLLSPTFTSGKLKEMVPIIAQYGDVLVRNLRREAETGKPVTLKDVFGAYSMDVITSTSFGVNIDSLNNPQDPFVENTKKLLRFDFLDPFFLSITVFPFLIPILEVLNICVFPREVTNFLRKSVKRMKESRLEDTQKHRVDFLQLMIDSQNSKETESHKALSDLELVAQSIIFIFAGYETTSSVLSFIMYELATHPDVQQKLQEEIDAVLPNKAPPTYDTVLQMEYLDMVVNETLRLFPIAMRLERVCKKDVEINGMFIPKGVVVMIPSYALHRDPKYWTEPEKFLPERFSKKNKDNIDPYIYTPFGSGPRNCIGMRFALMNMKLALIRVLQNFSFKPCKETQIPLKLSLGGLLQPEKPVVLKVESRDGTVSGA

[19] = target: T1, Epidermal growth factor receptor; assay: as §2; remark: listed apart in the source
[20] = target: Hepatocyte growth factor receptor (Homo sapiens, UniProt P08581); assay: Inhibit of human Met proto-oncogene tyrosine kinase
[21] = target: T2, Cytochrome P450 1A2 (Homo sapiens, UniProt P05177); assay: Inhibition of human cytochrome P450 1A2; type: ADME
T2 sequence (P05177 whole entry): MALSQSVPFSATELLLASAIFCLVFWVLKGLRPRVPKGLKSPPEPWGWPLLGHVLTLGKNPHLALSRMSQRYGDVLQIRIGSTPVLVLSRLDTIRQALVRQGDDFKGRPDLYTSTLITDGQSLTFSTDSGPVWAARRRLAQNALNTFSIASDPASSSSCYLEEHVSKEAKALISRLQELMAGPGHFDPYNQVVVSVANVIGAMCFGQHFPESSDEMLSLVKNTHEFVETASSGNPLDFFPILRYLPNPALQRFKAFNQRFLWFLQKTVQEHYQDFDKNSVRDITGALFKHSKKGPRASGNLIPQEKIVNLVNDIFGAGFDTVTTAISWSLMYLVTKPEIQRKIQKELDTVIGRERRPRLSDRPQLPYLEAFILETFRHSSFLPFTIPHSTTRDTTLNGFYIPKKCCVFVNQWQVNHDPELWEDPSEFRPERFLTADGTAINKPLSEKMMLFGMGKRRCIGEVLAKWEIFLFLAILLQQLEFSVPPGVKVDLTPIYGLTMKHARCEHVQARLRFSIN

[22] = target: RAF proto-oncogene serine/threonine-protein kinase (Homo sapiens) (UniProt P04049); assay: Inhibition of human RAF proto-oncogene serine/threonine-protein kinase at 10 uM
[23] = test system: Rattus norvegicus; assay: Dose required to inhibit bovine nasalseptum type II collagen induced arthritis in rats after administration on day 13; type: functional; details: 312 h
[24] = test system: Mus musculus; assay: Dose required to inhibit […] induced TNF-alpha release in mice upon oral administration; type: functional

Mitogen-activated protein kinase 14, sequence (P47811 whole entry): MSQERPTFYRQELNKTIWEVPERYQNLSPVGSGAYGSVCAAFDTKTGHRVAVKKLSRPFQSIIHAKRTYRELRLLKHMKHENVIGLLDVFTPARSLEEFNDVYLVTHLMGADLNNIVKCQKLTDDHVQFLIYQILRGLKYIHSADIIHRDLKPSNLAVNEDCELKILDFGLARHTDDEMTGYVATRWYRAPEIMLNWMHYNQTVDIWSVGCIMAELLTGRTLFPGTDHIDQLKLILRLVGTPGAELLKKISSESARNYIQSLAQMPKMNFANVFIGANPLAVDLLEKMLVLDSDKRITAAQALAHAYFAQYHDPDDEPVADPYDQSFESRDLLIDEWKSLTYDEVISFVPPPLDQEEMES

Structure (SMILES)	IC50 [1] [µM]	Inhibition [2] [%]	Swelling [4] [%]	other results
O=C(c1ccc(Nc2ccc(F)cc2F)cc1)c1ccccc1Cl	11	6	–	–
COc1cc2[nH]c(C)nc2cc1C(=O)c1ccc(Nc2ccc(F)cc2F)cc1	–	90	50	inhibition [3]: 0%; inhibition [5]: -10%; inhibition [6]: 0%; inhibition [7]: 0%; inhibition [8]: 0%; inhibition [9]: 0%
O=C(c1ccc(Nc2ccc(F)cc2F)nc1)c1ccccc1Cl	101	–	–	–
COc1ccc(C#CC(C)(C)N)cc1C(=O)c1ccc(Nc2ccc(F)cc2F)cc1	14	95	51	bioavailability [10]: 46%; IC50 [11]: 4.4 µM; IC50 [12]: > 10 µM; IC50 [13]: > 80 µM; Vd [14]: 9 L/kg; Cmax [15]: 59 nM; IC50 [16]: > 2 µM; IC50 [17]: > 2 µM; IC50 [18]: > 2 µM; IC50 [19]: 8.8 µM; IC50 [20]: 1.5 µM; IC50 [21]: > 2 µM; inhibition [22]: 0%; inhibition [8]: 0%; inhibition [9]: -10%
COc1ccc(CCC2(O)CCN(C)CC2)cc1C(=O)c1ccc(Nc2ccc(F)cc2F)cc1	51	0	–	–
Cc1nc2cc(C(=O)c3ccc(Nc4ccc(F)cc4F)nc3)c(Cl)cc2[nH]1	8	91	40	–
COc1ccccc1C(=O)c1ccc(Nc2ccc(F)cc2F)cc1	38	0	–	–
COc1ccc(C#CC(C)(C)N)cc1C(=O)c1ccc(Nc2ccc(F)cc2F)nc1	8	91	52	–
O=C(c1ccc(Nc2ccc(F)cc2F)nc1)c1cc(Br)ccc1Cl	300	–	–	–
CC(C)(N)C#Cc1ccc(Cl)c(C(=O)c2ccc(Nc3ccc(F)cc3F)nc2)c1	19	50	36	–
COc1ccc(/C=C/C2(O)CCN(C)CC2)cc1C(=O)c1ccc(Nc2ccc(F)cc2F)cc1	1	68	47	–
COc1cc2[nH]c(C)nc2cc1C(=O)c1ccc(Nc2ccc(F)cc2F)nc1	21	57	70	bioavailability [10]: 54%; Vd [14]: 1.1 L/kg; Cmax [15]: 607 nM; ED50 [23]: 8.6 mg/kg
CC(C)(N)C#Cc1ccc(Cl)c(C(=O)c2ccc(Nc3ccc(F)cc3F)cc2)c1	6	85	–	–
COc1ccc(CCC(C)(C)O)cc1C(=O)c1ccc(Nc2ccc(F)cc2F)nc1	479	–	–	–
CC(C)(N)CCc1ccc(Cl)c(C(=O)c2ccc(Nc3ccc(F)cc3F)nc2)c1	160	–	–	–
Cc1nc2cc(C(=O)c3ccc(Nc4ccc(F)cc4F)cc3)c(Cl)cc2[nH]1	0.7	93	46	–
COc1ccc(CCC(C)(C)N)cc1C(=O)c1ccc(Nc2ccc(F)cc2F)cc1	113	0	–	–
COc1cc2nc(C)[nH]c2cc1C(=O)c1ccc(Nc2ccc(F)cc2F)cc1	5	–	–	IC50 [12]: > 10 µM; IC50 [13]: > 80 µM; IC50 [16]: > 2 µM; IC50 [17]: > 2 µM; IC50 [18]: > 2 µM; IC50 [21]: > 2 µM
COc1ccc(C#CC(C)(C)O)cc1C(=O)c1ccc(Nc2ccc(F)cc2F)nc1	54	88	23	ED50 [24]: 23 mg/kg
